{"source": "ChEMBL document CHEMBL4270578", "about": "“Synthesis and cytotoxic studies of novel 5-phenylisatin derivatives and their anti-migration and anti-angiogenic evaluation” (Eur J Med Chem, 2018)", "key": {"HUVEC [1]": {"test_system": "HUVEC", "test": "Cytotoxicity against HUVEC after 48 hrs by MTT assay", "format": "cell-based", "details": "Homo sapiens"}, "K562 [2]": {"test_system": "K562", "test": "Induction of morphological changes in human K562 cells assessed as cell shrinkage at 30 nM after 24 hrs", "format": "functional, cell-based", "outline": "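K562 cells kept in RPMI-1640 with 10% FBS, 2.05 mM glutamine and penicillin/streptomycin at 37 °C, 5% CO2. Exposed to 30 nM drug alongside DMSO-treated controls. Cell morphology examined by microscopy.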"}, "K562 [3]": {"test_system": "K562", "test": "Induction of apoptosis in human K562 cells assessed as late apoptotic cells at 30 nM after 6 hrs by Annexin V-FITC/propidium iodide staining-based flow cytometric analysis (reference value: 2.2%)", "format": "functional"}, "K562 [4]": {"test_system": "K562", "test": "Induction of apoptosis in human K562 cells assessed as necrotic cells at 30 nM after 12 hrs by Annexin V-FITC/propidium iodide staining-based flow cytometric analysis (reference value: 0.1%)", "format": "functional"}, "K562 [5]": {"test_system": "K562", "test": "Induction of apoptosis in human K562 cells assessed as late apoptotic cells at 30 nM after 48 hrs by Annexin V-FITC/propidium iodide staining-based flow cytometric analysis (reference value: 2.2%)", "format": "functional"}, "K562 [6]": {"test_system": "K562", "test": "Induction of apoptosis in human K562 cells assessed as viable cells at 300 nM after 6 hrs by Annexin V-FITC/propidium iodide staining-based flow cytometric analysis (reference value: 95.6%)", "format": "functional", "details": "K562, 6 h, read-out: Activity"}, "K562 [7]": {"test_system": "K562", "test": "Induction of apoptosis in human K562 cells assessed as early apoptotic cells at 300 nM after 6 hrs by Annexin V-FITC/propidium iodide staining-based flow cytometric analysis (reference value: 2.2%)", "format": "functional"}, "K562 [8]": {"test_system": "K562", "test": "Induction of apoptosis in human K562 cells assessed as late apoptotic cells at 300 nM after 6 hrs by Annexin V-FITC/propidium iodide staining-based flow cytometric analysis (reference value: 2.1%)", "format": "functional"}, "K562 [9]": {"test_system": "K562", "test": "Induction of apoptosis in human K562 cells assessed as necrotic cells at 300 nM after 12 hrs by Annexin V-FITC/propidium iodide staining-based flow cytometric analysis (reference value: 0%)", "format": "functional"}, "K562 [10]": {"test_system": "K562", "test": "Induction of apoptosis in human K562 cells assessed as viable cells at 300 nM after 48 hrs by Annexin V-FITC/propidium iodide staining-based flow cytometric analysis (reference value: 95.6%)", "format": "functional", "details": "K562, 48 h, read-out: Activity"}, "K562 [11]": {"test_system": "K562", "test": "Induction of apoptosis in human K562 cells assessed as late apoptotic cells at 300 nM after 48 hrs by Annexin V-FITC/propidium iodide staining-based flow cytometric analysis (reference value: 2.1%)", "format": "functional"}, "HUVEC [12]": {"test_system": "HUVEC", "test": "Antiangiogenic activity against HUVEC assessed as inhibition of tube formation after 12 hrs by microscopic analysis", "format": "functional, cell-based", "details": "Homo sapiens", "outline": "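Matrigel (13.9 mg/mL) polymerized 30 min at 37 °C. HUVECs (1 × 10^5 cells/well) in Ham's F-12 + 10% FBS plated on the gel; after 40 min, DMSO or compound (10, 30, 100 nM) added. Incubated 12 h at 37 °C, 5% CO2; capillary-like tube formation photographed by microscopy.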"}}, "note": "Active and inactive are the calls of the source. The rule behind the calls is not given here.", "data": [{"smiles": "COc1ccc(CN2C(=O)C(=O)c3cc(-c4ccc(OC)cc4)ccc32)cc1", "values": [{"measurement": "IC50", "setting": "HUVEC [1]", "result": 920, "unit": "nM"}, {"measurement": "Activity", "setting": "K562 [2]", "result": "Active"}, {"measurement": "Activity", "setting": "K562 [3]", "result": 3.3, "unit": "%"}, {"measurement": "Activity", "setting": "K562 [4]", "result": 0, "unit": "%"}, {"measurement": "Activity", "setting": "K562 [5]", "result": 21.1, "unit": "%"}, {"measurement": "viability at 0.3 µM", "setting": "K562 [6]", "result": 93.6, "unit": "%"}, {"measurement": "Activity", "setting": "K562 [7]", "result": 2.4, "unit": "%"}, {"measurement": "Activity", "setting": "K562 [8]", "result": 3.8, "unit": "%"}, {"measurement": "Activity", "setting": "K562 [9]", "result": 0.4, "unit": "%"}, {"measurement": "viability at 0.3 µM", "setting": "K562 [10]", "result": 4.7, "unit": "%"}, {"measurement": "Activity", "setting": "K562 [11]", "result": 10, "unit": "%"}, {"measurement": "Activity", "setting": "HUVEC [12]", "result": "Dose-dependent effect"}]}]}
